From PMC10825487 (Heliyon, 2024) come the findings set out here.

The structures appear in SMILES notation.

This assay addresses DENV2 NS2B-NS3 protease (Dengue virus type 2, UniProt P29990). Description: DENV2 NS2B-NS3 protease inhibition assay. The class given is biochemical. The settings on record: for fold decrease of inhibitory activity: based on IC50, compared to 3e; for IC50: IC50 (Table 3), in vitro inhibition of DENV2 NS2B-NS3 protease, two decimals. The procedure, abridged: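 Recombinant DENV-2 NS2B-NS3 protease (pQE-30, E. coli XL1-Blue MRF', IPTG-induced, Ni-NTA-purified) at 3.5 µM in 200 mM Tris-HCl pH 8.5. Preincubated with test compound (700 µM screen; 5.5–700.0 µM for IC50) for 10 min at 37 °C. Then 150 µM Boc-Gly-Arg-Arg-MCA added, 1 h at 37 °C. AMC read at ex 365/em 410 nm. % inhibition relative to enzyme+substrate control, buffer blank subtracted. n = 3; IC50 by nonlinear regression.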

Chain of DENV2 NS2B-NS3 protease (P29990 1346-1475): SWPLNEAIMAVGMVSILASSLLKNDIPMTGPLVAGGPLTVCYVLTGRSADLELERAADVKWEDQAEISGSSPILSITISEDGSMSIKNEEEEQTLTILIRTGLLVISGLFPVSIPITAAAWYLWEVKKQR
Chain of DENV2 NS2B-NS3 protease (P29990 1476-1653): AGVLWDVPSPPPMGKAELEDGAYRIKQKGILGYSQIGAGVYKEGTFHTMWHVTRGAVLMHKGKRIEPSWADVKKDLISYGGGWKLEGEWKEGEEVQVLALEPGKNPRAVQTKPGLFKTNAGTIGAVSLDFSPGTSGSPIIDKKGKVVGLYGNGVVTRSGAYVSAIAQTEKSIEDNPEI

The term inhibition denotes the relative decrease from the control value, in per cent. Turning to `COc1ccc(-c2nc3cc4nc5ccccc5nc4cc3[nH]2)cc1[N+](=O)[O-]` [Compound 3a, 2-(4-methoxy-3-nitrophenyl)-1H-imidazo [4,5-b]phenazine], the inhibition at 700 µM came out at 83.5 ± 1.96% and the “fold decrease of inhibitory activity” value was 1 fold.

`Oc1ccccc1-c1nc2cc3nc4ccccc4nc3cc2[nH]1` [Compound 3b, 2-(2-hydroxyphenyl)-1H-imidazo [4,5-b]phenazine] yielded an inhibition at 700 µM of 46.6 ± 1.68%.

`COc1ccc(-c2nc3cc4nc5ccccc5nc4cc3[nH]2)cc1OC` [Compound 3c, 2-(3,4-dimethoxyphenyl)-1H-imidazo [4,5-b]phenazine] came in with an inhibition at 700 µM of 55.31 ± 0.39%.

With `COc1cc([N+](=O)[O-])ccc1-c1nc2cc3nc4ccccc4nc3cc2[nH]1` [Compound 3d, 2-(2-methoxy-4-nitrophenyl)-1H-imidazo [4,5-b]phenazine], 700 µM produced 83.9 ± 1.67% inhibition and the “fold decrease of inhibitory activity” value was found to be 1.4 fold.

As a reminder, the IC50 is the concentration that gives 50% inhibition. Compound `O=[N+]([O-])c1ccc(-c2nc3cc4nc5ccccc5nc4cc3[nH]2)cc1O` [Compound 3e, 2-(3-hydroxy-4-nitrophenyl)-1H-imidazo [4,5-b]phenazine] yielded an inhibition at 700 µM of 95.5 ± 1.75% and an IC50 of 54.8 µM.

The compound `Oc1c(Br)cccc1-c1nc2cc3nc4ccccc4nc3cc2[nH]1` [Compound 3f, 2-(3-bromo-2-hydroxyphenyl)-1H-imidazo [4,5-b]phenazine] came in with an inhibition at 700 µM of 70.8 ± 1.46%.

For `COc1cc(-c2nc3cc4nc5ccccc5nc4cc3[nH]2)cc(OC)c1OC` [Compound 3g, 2-(3,4,5-trimethoxyphenyl)-1H-imidazo [4,5-b]phenazine], 700 µM produced 53.3 ± 2.76% inhibition.

Take `Oc1ccc(-c2nc3cc4nc5ccccc5nc4cc3[nH]2)c(O)c1` [Compound 3h, 2-(2,4-dihydroxyphenyl)-1H-imidazo [4,5-b]phenazine]: the inhibition at 700 µM came to 84.7 ± 1.26%.

With `CC(C)c1ccc(-c2nc3cc4nc5ccccc5nc4cc3[nH]2)cc1` [Compound 3i, 2-(4-isopropylphenyl)-1H-imidazo [4,5-b]phenazine], the inhibition at 700 µM is 75.68 ± 0.26%.

With `Oc1ccc(-c2nc3cc4nc5ccccc5nc4cc3[nH]2)cc1` [Compound 3j, 2-(4-hydroxyphenyl)-1H-imidazo [4,5-b]phenazine], the inhibition at 700 µM is 60.3 ± 2.27% and the “fold decrease of inhibitory activity” value is recorded as 3 fold.

As to `FC(F)(F)Oc1ccc(-c2nc3cc4nc5ccccc5nc4cc3[nH]2)cc1` [Compound 3k, 2-(4-(trifluoromethoxy)phenyl)-1H-imidazo [4,5-b]phenazine], testing at 700 µM gave an inhibition of 63.3 ± 2.8% and the IC50 was 71.9 µM.

In the case of `Fc1ccccc1-c1nc2cc3nc4ccccc4nc3cc2[nH]1` [Compound 3l, 2-(2-fluorophenyl)-1H-imidazo [4,5-b]phenazine], 700 µM produced 78.23 ± 0.03% inhibition.

Compound `Fc1ccc(-c2nc3cc4nc5ccccc5nc4cc3[nH]2)cc1` [Compound 3m, 2-(4-fluorophenyl)-1H-imidazo [4,5-b]phenazine] showed an inhibition at 700 µM of 84.8 ± 0.89%. Where the note is “based on IC50, compared to 3k”, the “fold decrease of inhibition” value is 2.2 fold.

As to `O=c1c(O)c(-c2ccc(O)c(O)c2)oc2cc(O)cc(O)c12` [Quercetin, reference compound], at 700 µM the inhibition was 90.27 ± 0.49% and half-maximal inhibition (IC50) was put at 105 µM.
